Measured values taken from ChEMBL document CHEMBL1153349, “3-Hydroxy-4-oxo-4H-pyrido[1,2-a]pyrimidine-2-carboxylates--a new class of HIV-1 integrase inhibitors” (Bioorg Med Chem Lett, 2009).

What was measured:
[1] = target: Human immunodeficiency virus type 1 integrase (Human immunodeficiency virus 1, UniProt Q7ZJM1); experiment: Inhibition of HIV1 recombinant integrase strand transfer activity
[2] = tested on: Human immunodeficiency virus 1; experiment: Antiviral activity against HIV1 3B infected in human MT4 cells after 3 days by ELISA in presence of 10% fetal bovine serum; assay type: functional; conditions: Human immunodeficiency virus 1, 3B, MT4, 72 h; read-out: CIC95
Method in brief: (§1)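 HIV-1 infection spread was measured in cell culture (spread assay) under low-serum (10% fetal bovine serum) or high-serum (50% normal human serum) conditions.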

MT4 = experiment: Cytotoxicity against human MT4 cells assessed as morphological changes up to 50 uM after 4 days; assay type: cell-based; conditions: mt4, 96 h
[3] = tested on: Human immunodeficiency virus 1; experiment: Antiviral activity against HIV1 3B infected in human MT4 cells after 3 days by ELISA in presence of 50% normal human serum; assay type: functional; conditions: Human immunodeficiency virus 1, 3B, MT4, 72 h; read-out: CIC95; method in brief: as §1
[4] = Plasma clearance in rat at 3 mg/kg, iv; assay type: ADME, organism-based; set-up: dose 3 mg/kg, route intravenous
Method in brief: (§2)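 Rats were dosed at 3 mg/kg both intravenously and orally, and the plasma PK profile was obtained. Parameters were AUC, plasma half-life and oral bioavailability (F%). Plasma clearance was taken from the IV dose.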

[5] = Oral bioavailability in rat at 3 mg/kg; assay type: ADME, organism-based; conditions: in vivo; method in brief: as §2
Rattus norvegicus = experiment: AUC in rat plasma at 3 mg/kg, iv and po; assay type: ADME, organism-based; set-up: dose 3 mg/kg, route oral; conditions: in vivo; method in brief: as §2
[6] = Half life in rat plasma at 3 mg/kg, iv and po; assay type: ADME, organism-based; set-up: dose 3 mg/kg, route oral; method in brief: as §2

Sequence of Human immunodeficiency virus type 1 integrase (Q7ZJM1 whole entry): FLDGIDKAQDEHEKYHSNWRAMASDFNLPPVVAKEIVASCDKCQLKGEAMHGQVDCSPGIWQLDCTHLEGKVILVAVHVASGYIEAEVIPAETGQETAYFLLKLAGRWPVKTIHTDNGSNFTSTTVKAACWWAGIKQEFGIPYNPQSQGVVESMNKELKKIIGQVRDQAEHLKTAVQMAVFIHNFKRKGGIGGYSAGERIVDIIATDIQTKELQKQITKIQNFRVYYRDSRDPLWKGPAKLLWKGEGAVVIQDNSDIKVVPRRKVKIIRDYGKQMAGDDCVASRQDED

In the case of O=C(NCc1cccn2c(=O)c(O)c(C(=O)NCc3ccc(F)cc3)nc12)c1ccccc1, the IC50 [1] is reported as 24 nM.

With CCN(C(=O)c1nnc(C)o1)c1cccn2c(=O)c(O)c(C(=O)NCc3ccc(F)cc3)nc12 the IC50 [1] was 50 nM, the IC95 [2] was 500 nM and the Activity (MT4) was “Non-toxic”. It also gave an IC95 [3] of over 1000 nM.

For CCN(C(=O)CN(C)C)c1cccn2c(=O)c(O)c(C(=O)NCc3ccc(F)cc3)nc12, the IC50 [1] was 185 nM, the IC95 [2] was over 1000 nM and the Activity (MT4) was “Non-toxic”. The IC95 [3] was over 1000 nM.

For CCN(C(=O)C(=O)N1CCCC1)c1cccn2c(=O)c(O)c(C(=O)NCc3ccc(F)cc3)nc12, the IC50 [1] was 21 nM, the IC95 [2] was 31 nM and the Activity (MT4) was “Non-toxic”. For the same molecule, the IC95 [3] was 1000 nM.

With CC(=O)N1CCN(Cc2cccn3c(=O)c(O)c(C(=O)NCc4ccc(F)cc4)nc23)CC1 the IC50 [1] was 185 nM.

With CN(C)C(=O)C(=O)N(C)c1cccn2c(=O)c(O)c(C(=O)NCc3ccc(F)cc3)nc12 the IC50 [1] was 26 nM, the IC95 [2] was 125 nM and the Activity (MT4) was “Non-toxic”. For the same molecule, the IC95 [3] was 500 nM.

In the case of CCNc1cccn2c(=O)c(O)c(C(=O)NCc3ccc(F)cc3)nc12, the IC50 [1] is reported as 36 nM, the IC95 [2] is reported as 1250 nM and the Activity (MT4) is reported as “Non-toxic”. The IC95 [3] was over 1000 nM.

For CCN(C(=O)c1ccccn1)c1cccn2c(=O)c(O)c(C(=O)NCc3ccc(F)cc3)nc12, the IC50 [1] was 21 nM, the IC95 [2] was 250 nM and the Activity (MT4) was “Non-toxic”. For the same molecule, the IC95 [3] was 1000 nM.

For CCN(C(=O)C(=O)N1CCN(C)CC1)c1cccn2c(=O)c(O)c(C(=O)NCc3ccc(F)cc3)nc12, the IC50 [1] was 21 nM, the IC95 [2] was 125 nM and the Activity (MT4) was “Non-toxic”. For the same molecule, the IC95 [3] was 500 nM.

CNc1cccn2c(=O)c(O)c(C(=O)NCc3ccc(F)cc3)nc12 gave an IC50 [1] of 130 nM.

Cc1cccn2c(=O)c(O)c(C(=O)NCc3ccc(F)cc3)nc12 showed an IC50 [1] of 9 nM.

With CCN(C(=O)c1cscn1)c1cccn2c(=O)c(O)c(C(=O)NCc3ccc(F)cc3)nc12 the IC50 [1] was 21 nM, the IC95 [2] was 250 nM and the Activity (MT4) was “Non-toxic”. For the same molecule, the IC95 [3] was over 1000 nM.

O=C(NCc1ccc(F)cc1)c1nc2ccccn2c(=O)c1O showed an IC50 [1] of 22 nM.

For CCN(C(=O)c1ccncc1)c1cccn2c(=O)c(O)c(C(=O)NCc3ccc(F)cc3)nc12, the IC50 [1] was 50 nM, the IC95 [2] was over 1000 nM and the Activity (MT4) was “Non-toxic”. It also gave an IC95 [3] of over 1000 nM.

In the case of CCCN(C(=O)C(=O)N(C)C)c1cccn2c(=O)c(O)c(C(=O)NCc3ccc(F)cc3)nc12, the IC50 [1] is reported as 18 nM, the IC95 [2] is reported as 31 nM and the Activity (MT4) is reported as “Non-toxic”. The IC95 [3] was 500 nM.

For CCN(C(=O)C(=O)N(C)C)c1cccn2c(=O)c(O)c(C(=O)NCc3ccc(F)cc3)nc12, the clearance [4] was 24 mL/min/kg, the IC50 [1] was 36 nM and the bioavailability [5] was 40%. For the same molecule, the IC95 [2] was 62 nM, the Activity (MT4) was “Non-toxic” and the AUC (Rattus norvegicus) was 2.9 µM·h. It also gave an IC95 [3] of 250 nM and a half-life [6] of 4.5 h.

CN(C)c1cccn2c(=O)c(O)c(C(=O)NCc3ccc(F)cc3)nc12 gave an IC50 [1] of 70 nM.

For CCN(CC)C(=O)C(=O)N(CC)c1cccn2c(=O)c(O)c(C(=O)NCc3ccc(F)cc3)nc12, the IC50 [1] was 19 nM, the IC95 [2] was 62 nM and the Activity (MT4) was “Non-toxic”. The IC95 [3] was 125 nM.

With CCN(C(=O)c1ccno1)c1cccn2c(=O)c(O)c(C(=O)NCc3ccc(F)cc3)nc12 the IC50 [1] was 18 nM, the IC95 [2] was 500 nM and the Activity (MT4) was “Non-toxic”. For the same molecule, the IC95 [3] was over 1000 nM.

With CCN(C(=O)CN1CCOCC1)c1cccn2c(=O)c(O)c(C(=O)NCc3ccc(F)cc3)nc12 the IC50 [1] was 23 nM, the IC95 [2] was over 1000 nM and the Activity (MT4) was “Non-toxic”. It also gave an IC95 [3] of over 1000 nM.

For O=C(NCc1ccc(F)cc1)c1nc2c(CN3CCOCC3)cccn2c(=O)c1O, the IC50 [1] was 170 nM.

With CC(C)N(C(=O)C(=O)N(C)C)c1cccn2c(=O)c(O)c(C(=O)NCc3ccc(F)cc3)nc12 the IC50 [1] was 21 nM, the IC95 [2] was 62 nM and the Activity (MT4) was “Non-toxic”. It also gave an IC95 [3] of over 1000 nM.

With CCN(C(=O)C(=O)N1CCOCC1)c1cccn2c(=O)c(O)c(C(=O)NCc3ccc(F)cc3)nc12 the IC50 [1] was 25 nM, the IC95 [2] was 31 nM and the Activity (MT4) was “Non-toxic”. It also gave an IC95 [3] of 250 nM.

For O=C(Nc1cccn2c(=O)c(O)c(C(=O)NCc3ccc(F)cc3)nc12)c1ccccc1, the IC50 [1] was 18 nM.
